Data published in ChEMBL document CHEMBL1800016, “Novel thiazolidinedione derivatives with anti-obesity effects: dual action as PTP1B inhibitors and PPAR-γ activators” (Bioorg Med Chem Lett, 2010).
Activity calls are given as the source filed them. The rule behind the calls is not given here.

Assays:
[1] = target: Receptor-type tyrosine-protein phosphatase F (Homo sapiens, UniProt P10586); assay: Inhibition of membrane proximal catalytic domain of LAR-D1 assessed as p-nitrophenol release from pNPP substrate preincubated for 10 mins
Procedure, shortened: (§1)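 IC50 values against the PTP panel, with enzymes prepared as described in the supplementary material. Values are means ± SD of two or more experiments.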

Mus musculus [2] = assay: Antiobesity activity in high fat diet-fed diabetic C57BL/6J Jms Slc mouse model assessed as decrease in epididymal fat at 2.6 mg/day administered with food for 4 weeks; format: functional
Procedure, shortened: (§2)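 DIO male C57BL/6J Jms Slc mice were fed a 45%-fat HFD for 8 wk, then HFD with 0.1% w/w compound in feed (about 2.6 mg/day/mouse) for 4 wk. A 10%-fat LFD lean group ran throughout. Measures were weight gain, feed efficiency (weight gain/kcal ×100), and epididymal and retroperitoneal fat pad weights. n = 8/group; mean ± SEM; one-way ANOVA.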

[3] = target: Tyrosine-protein phosphatase non-receptor type 6 (Homo sapiens, UniProt P29350); assay: Inhibition of catalytic domain of SHP-1 expressed in Escherichia coli assessed as p-nitrophenol release from pNPP substrate preincubated for 10 mins; procedure, shortened: as §1
Mus musculus [4] = assay: Toxicity in high fat diet-fed diabetic C57BL/6J Jms Slc mouse model assessed as change in weight of kidney at 2.6 mg/day administered with food for 4 weeks; format: organism-based; conditions: in vivo, po, 672 h
Procedure, shortened: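 At the end of the 4 wk in-feed dosing (about 2.6 mg/day/mouse in HFD), liver, kidney and lung weights were compared across the lean LFD, HFD control and treated groups.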

Mus musculus [5] = assay: Antidiabetic activity in high fat diet-fed diabetic C57BL/6J Jms Slc mouse model assessed as normalization of fasting blood glucose level at 2.6 mg/day administered with food for 4 weeks measured 90 mins after last dose by glucose tolerance test in presence of glucose; format: functional, organism-based
Procedure, shortened: (§3)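 Mice were male C57BL/6J Jms Slc, 5 wk old after 1 wk acclimatization. They were fed a 45%-fat HFD for 8 wk, then HFD with compound mixed in (1.0 g/kg diet, about 2.6 mg/day/mouse, 78 mg/day/kg) for 4 wk. Each mouse was fasted 6 h from the start of the light cycle and fasting glucose was measured. Glucose 1.0 g/kg was then given i.p., with readings at 60 and 90 min.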

[6] = Selectivity ratio of IC50 for yeast PTP1 to IC50 for PTP1B
[7] = Inhibition of YOP assessed as p-nitrophenol release from pNPP substrate preincubated for 10 mins; procedure, shortened: as §1
Mus musculus [8] = assay: Antiobesity activity in high fat diet-fed diabetic C57BL/6J Jms Slc mouse model assessed as decrease in non-esterified free fatty acid level in serum at 2.6 mg/day administered with food for 4 weeks; format: functional
Procedure, shortened: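 DIO mice were fed HFD for 8 wk, then HFD containing 0.1% w/w compound (about 2.6 mg/day/mouse) for 4 wk. At the end of feeding, mice were deprived of food overnight. Serum total cholesterol, triglyceride and NEFA were then measured. Values are mean ± SEM.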

Mus musculus [9] = assay: Antidiabetic activity in high fat diet-fed diabetic C57BL/6J Jms Slc mouse model assessed as normalization of blood glucose level at 2.6 mg/day administered with food for 4 weeks measured 90 mins after last dose by glucose tolerance test; format: functional, organism-based; procedure, shortened: as §3
[10] = target: T1, Peroxisome proliferator-activated receptor gamma (Homo sapiens) (UniProt P37231); assay: Agonist activity at PPARgamma expressed in HepG2 cells co-expressing PPRE assessed as concentration required for maximal activation after 24 hrs by luciferase reporter gene assay; format: functional, cell-based
T1 sequence (whole entry): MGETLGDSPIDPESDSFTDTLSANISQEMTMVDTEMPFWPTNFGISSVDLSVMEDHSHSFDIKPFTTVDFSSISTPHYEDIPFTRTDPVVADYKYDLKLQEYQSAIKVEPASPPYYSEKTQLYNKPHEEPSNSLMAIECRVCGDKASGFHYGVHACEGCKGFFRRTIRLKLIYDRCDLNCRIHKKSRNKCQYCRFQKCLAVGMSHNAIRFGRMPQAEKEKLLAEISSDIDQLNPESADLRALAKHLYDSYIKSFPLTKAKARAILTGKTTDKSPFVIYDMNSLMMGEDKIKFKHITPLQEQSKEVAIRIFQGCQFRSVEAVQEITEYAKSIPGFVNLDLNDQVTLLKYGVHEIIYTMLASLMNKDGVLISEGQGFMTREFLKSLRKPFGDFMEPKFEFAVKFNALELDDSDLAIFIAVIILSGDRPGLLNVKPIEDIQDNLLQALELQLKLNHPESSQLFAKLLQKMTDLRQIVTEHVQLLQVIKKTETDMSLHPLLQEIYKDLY

[11] = target: T2, Peroxisome proliferator-activated receptor gamma (Homo sapiens, UniProt P37231); assay: Agonist activity at PPARgamma expressed in HepG2 cells co-expressing PPRE assessed as transcriptional activation after 24 hrs by luciferase reporter gene assay; format: functional, cell-based
T2 sequence (P37231 whole entry): T1 sequence (whole entry)
Procedure, shortened: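 HepG2 cells were transfected with a PPRE-driven luciferase reporter plus CMV-βGal. The basic luciferase reporter without a PPRE site served as the negative control. Compounds were added 6 h after transfection. Cells were lysed 24 h later. Luciferase activity was read on a luminometer and normalized to β-galactosidase for transfection efficiency. Two independent experiments; error as SEM.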

[12] = target: T3, Tyrosine-protein phosphatase non-receptor type 1 (Homo sapiens, UniProt P18031); assay: Inhibition of PTP1B expressed in Escherichia coli assessed as p-nitrophenol release from pNPP substrate preincubated for 10 mins; procedure, shortened: as §1
T3 sequence (P18031 whole entry): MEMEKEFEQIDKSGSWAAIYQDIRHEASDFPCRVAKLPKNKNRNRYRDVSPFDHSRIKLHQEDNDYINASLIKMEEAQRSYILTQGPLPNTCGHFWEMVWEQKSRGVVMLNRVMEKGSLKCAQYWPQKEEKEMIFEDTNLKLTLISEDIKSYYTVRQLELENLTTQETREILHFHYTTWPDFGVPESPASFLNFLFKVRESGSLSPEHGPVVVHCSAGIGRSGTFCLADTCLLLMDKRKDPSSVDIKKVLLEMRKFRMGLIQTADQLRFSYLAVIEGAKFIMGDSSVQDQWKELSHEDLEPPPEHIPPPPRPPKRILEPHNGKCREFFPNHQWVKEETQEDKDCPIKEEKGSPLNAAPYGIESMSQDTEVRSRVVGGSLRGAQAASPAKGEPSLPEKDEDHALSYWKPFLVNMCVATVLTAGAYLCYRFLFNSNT

Mus musculus [13] = assay: Antiobesity activity in high fat diet-fed diabetic C57BL/6J Jms Slc mouse model assessed as weight gain/kcal at 2.6 mg/day administered with food for 4 weeks; format: functional; procedure, shortened: as §2

Sequence of Receptor-type tyrosine-protein phosphatase F (P10586 whole entry, the tested form may be a part): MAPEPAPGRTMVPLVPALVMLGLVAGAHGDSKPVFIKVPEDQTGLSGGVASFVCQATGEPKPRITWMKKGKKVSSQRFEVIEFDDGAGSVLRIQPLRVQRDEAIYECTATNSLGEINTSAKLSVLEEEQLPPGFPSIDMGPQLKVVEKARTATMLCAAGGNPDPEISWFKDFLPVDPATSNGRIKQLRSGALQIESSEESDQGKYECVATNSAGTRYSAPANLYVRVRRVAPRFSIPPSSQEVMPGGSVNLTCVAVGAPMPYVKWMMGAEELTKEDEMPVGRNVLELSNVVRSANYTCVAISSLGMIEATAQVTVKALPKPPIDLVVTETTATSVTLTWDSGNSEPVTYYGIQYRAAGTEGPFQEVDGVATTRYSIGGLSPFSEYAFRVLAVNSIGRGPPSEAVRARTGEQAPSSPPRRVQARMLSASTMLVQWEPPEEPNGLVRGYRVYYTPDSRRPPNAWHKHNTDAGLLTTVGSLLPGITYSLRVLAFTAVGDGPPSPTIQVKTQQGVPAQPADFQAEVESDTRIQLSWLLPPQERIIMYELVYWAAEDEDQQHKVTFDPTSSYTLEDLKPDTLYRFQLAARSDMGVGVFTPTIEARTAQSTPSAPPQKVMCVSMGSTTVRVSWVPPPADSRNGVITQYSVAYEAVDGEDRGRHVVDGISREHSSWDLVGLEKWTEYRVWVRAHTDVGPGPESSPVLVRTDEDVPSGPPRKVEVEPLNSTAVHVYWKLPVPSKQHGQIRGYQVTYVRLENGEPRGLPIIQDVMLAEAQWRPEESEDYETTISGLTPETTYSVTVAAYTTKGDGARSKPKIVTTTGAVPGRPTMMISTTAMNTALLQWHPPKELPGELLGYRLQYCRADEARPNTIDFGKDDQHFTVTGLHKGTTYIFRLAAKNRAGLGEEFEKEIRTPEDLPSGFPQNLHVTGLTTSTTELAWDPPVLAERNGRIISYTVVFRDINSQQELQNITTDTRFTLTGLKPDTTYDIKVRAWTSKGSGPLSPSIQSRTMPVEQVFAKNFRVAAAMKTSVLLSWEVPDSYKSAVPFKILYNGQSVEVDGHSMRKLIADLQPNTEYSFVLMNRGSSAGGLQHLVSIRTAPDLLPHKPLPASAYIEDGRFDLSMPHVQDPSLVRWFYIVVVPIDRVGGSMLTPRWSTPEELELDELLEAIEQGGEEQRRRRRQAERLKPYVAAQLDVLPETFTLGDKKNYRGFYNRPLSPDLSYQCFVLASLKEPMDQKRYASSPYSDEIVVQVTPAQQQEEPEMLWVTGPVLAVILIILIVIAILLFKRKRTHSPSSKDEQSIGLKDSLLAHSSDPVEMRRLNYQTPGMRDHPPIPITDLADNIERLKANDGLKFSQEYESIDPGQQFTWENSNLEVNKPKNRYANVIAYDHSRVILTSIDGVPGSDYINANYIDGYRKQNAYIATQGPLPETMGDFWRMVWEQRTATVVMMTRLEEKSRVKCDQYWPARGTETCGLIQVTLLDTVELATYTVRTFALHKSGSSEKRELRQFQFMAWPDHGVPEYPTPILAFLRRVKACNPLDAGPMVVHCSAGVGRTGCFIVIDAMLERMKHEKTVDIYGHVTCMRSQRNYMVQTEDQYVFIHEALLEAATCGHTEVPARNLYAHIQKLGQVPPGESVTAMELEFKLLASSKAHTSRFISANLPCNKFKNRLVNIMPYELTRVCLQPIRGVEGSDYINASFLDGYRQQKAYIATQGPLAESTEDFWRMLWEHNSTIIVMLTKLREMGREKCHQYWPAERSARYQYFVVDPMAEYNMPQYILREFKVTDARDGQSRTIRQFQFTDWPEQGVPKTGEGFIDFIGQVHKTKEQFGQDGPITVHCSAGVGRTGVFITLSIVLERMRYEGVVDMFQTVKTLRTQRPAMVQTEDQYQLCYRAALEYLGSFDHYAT
Sequence of Tyrosine-protein phosphatase non-receptor type 6 (P29350 whole entry, the tested form may be a part): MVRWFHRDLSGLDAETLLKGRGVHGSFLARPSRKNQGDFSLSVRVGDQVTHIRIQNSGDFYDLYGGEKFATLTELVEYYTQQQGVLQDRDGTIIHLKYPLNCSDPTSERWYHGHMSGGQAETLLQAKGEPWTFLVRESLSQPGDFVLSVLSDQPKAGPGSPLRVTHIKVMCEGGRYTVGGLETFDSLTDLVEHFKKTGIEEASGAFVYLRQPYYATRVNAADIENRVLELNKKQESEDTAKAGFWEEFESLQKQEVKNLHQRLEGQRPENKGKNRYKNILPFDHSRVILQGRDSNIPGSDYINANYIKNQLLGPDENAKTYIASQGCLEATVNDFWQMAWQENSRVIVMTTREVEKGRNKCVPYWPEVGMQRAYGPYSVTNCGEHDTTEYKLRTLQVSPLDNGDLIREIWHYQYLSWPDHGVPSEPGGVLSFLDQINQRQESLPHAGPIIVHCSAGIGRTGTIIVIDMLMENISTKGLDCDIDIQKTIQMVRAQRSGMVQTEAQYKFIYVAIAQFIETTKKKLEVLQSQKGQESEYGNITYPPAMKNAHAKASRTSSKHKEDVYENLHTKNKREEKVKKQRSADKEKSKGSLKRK

`Cc1ccc(S(=O)(=O)Oc2cc(OCc3ccc(C(F)(F)F)cc3)c(/C=C3\SC(=O)NC3=O)cc2Br)cc1` showed an IC50 [1] of over 100 µM, an Activity (Mus musculus [2]) of 1.29 g and an IC50 [3] of 3 µM. The Activity (Mus musculus [4]) was “Non-toxic”, the Activity (Mus musculus [5]) was “inactive” and the Ratio IC50 [6] was over 10. The IC50 [7] was 3.9 µM, the Activity (Mus musculus [8]) was 0.2 mM and the Activity (Mus musculus [9]) was “Active”. The Activity [10] was 1.5 µM, the EC50 [11] was 0.34 µM and the IC50 [12] was 1.3 µM. It also gave a feed efficiency (Mus musculus [13]) of 0.57 g/100 kcal.
